From ChEMBL document CHEMBL1126322, “Renin inhibitors containing alpha-heteroatom amino acids as P2 residues” (J Med Chem, 1992)

Key:
[1] = system: Monkey; assay: Effect of compound on blood pressure in conscious, salt-depleted, normotensive, cynomolgus monkeys after oral administration of 30 mg/kg dose at 2 hours; type: functional, Cercopithecidae
[2] = system: Monkey; assay: Effect of compound on blood pressure in conscious, salt-depleted, normotensive, cynomolgus monkeys after oral administration of 30 mg/kg dose at 1 hour; type: functional, Cercopithecidae
[3] = system: Monkey; assay: Effect of compound on blood pressure in conscious, salt-depleted, normotensive, cynomolgus monkeys after oral administration of 30 mg/kg dose at 3 hours; type: functional, Cercopithecidae
[4] = target: T1, Cathepsin D (Bos taurus, UniProt P80209); assay: Inhibitory activity against bovine cathepsin D
T1 sequence (P80209 whole entry): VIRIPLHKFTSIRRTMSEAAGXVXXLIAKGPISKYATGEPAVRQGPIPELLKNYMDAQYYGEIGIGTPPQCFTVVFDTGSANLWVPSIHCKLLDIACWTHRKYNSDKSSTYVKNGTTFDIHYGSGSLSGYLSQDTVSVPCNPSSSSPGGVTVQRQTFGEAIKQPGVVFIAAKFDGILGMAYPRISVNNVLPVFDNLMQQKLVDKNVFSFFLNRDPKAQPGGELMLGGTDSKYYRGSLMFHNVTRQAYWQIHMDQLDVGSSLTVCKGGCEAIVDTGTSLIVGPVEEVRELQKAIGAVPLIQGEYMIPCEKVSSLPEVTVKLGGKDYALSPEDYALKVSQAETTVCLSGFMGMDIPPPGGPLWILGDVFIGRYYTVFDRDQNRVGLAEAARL
How it was run: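 Bovine cathepsin D activity measured in duplicate as hydrolysis of bovine hemoglobin at pH 3.2 and 37 °C, read as net absorbance at 280 nm. Percent inhibition at six inhibitor concentrations; IC50 by nonlinear regression.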

[5] = organism: Bos taurus; assay: Selectivity ratio towards cathepsin D over renin
How it was run: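 Ratio of cathepsin D IC50 to monkey plasma renin IC50. […] Cathepsin D IC50 from bovine hemoglobin hydrolysis at pH 3.2, 37 °C, A280.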

[6] = Inhibitory activity against monkey renin in vitro.

IC50 [4]	IC50 [6]	SMILES	further results
21.2 nM		CC(C)C[C@H](O)[C@H](O)[C@H](CC1CCCCC1)NC(=O)C(NC(=O)[C@H](Cc1ccccc1)NS(=O)(=O)N1CCOCC1)OCC(F)(F)F (stereo partly specified)	Change in BP [1]: -1 mmHg; Change in BP [2]: -1 mmHg; Change in BP [3]: -2 mmHg
470 nM	13 nM	CC(C)C[C@H](O)[C@H](O)[C@H](CC1CCCCC1)NC(=O)C(NC(=O)[C@H](Cc1ccccc1)NS(=O)(=O)N1CCOCC1)Sc1cccs1 (stereo partly specified)	Selectivity [5]: 36.1
	310 nM	CC[C@H](C)CNC(=O)C[C@H](O)[C@H](CC(C)C)NC(=O)C(NC(=O)C(Cc1cccc2ccccc12)Cc1cccc2ccccc12)Nc1ccccc1 (stereo partly specified)	
60.4 nM		C=CCN(C)C(NC(=O)[C@H](Cc1ccccc1)NC(=O)OC(C)(C)C)C(=O)N[C@@H](CC1CCCCC1)[C@@H](O)[C@@H](O)CC(C)C (stereo partly specified)	
> 10000 nM		O=C(C[C@H](O)[C@H](CC1CCCCC1)NC(=O)C(Cc1cnc[nH]1)NC(=O)[C@H](Cc1ccccc1)NS(=O)(=O)N1CCOCC1)NCCN1CCOCC1 (stereo partly specified)	
80.1 nM	0.52 nM	C#CCOC(NC(=O)[C@H](Cc1ccccc1)NS(=O)(=O)N1CCOCC1)C(=O)N[C@@H](CC1CCCCC1)[C@@H](O)[C@@H](O)CC(C)C (stereo partly specified)	Selectivity [5]: 154
10.5 nM	0.22 nM	C=CCOC(NC(=O)[C@H](Cc1ccccc1)NS(=O)(=O)N1CCOCC1)C(=O)N[C@@H](CC1CCCCC1)[C@@H](O)[C@@H](O)CC(C)C (stereo partly specified)	
	85 nM	CC[C@H](C)CNC(=O)C[C@H](O)[C@H](CC(C)C)NC(=O)C(Cc1c[nH]cn1)NC(=O)C(Cc1cccc2ccccc12)Cc1cccc2ccccc12 (stereo partly specified)	
	1000 nM	CC[C@H](C)CNC(=O)C[C@H](O)[C@H](CC(C)C)NC(=O)C(N)NC(=O)C(Cc1cccc2ccccc12)Cc1cccc2ccccc12 (stereo in doubt; 32)	
	656 nM	CC[C@H](C)CNC(=O)C[C@H](O)[C@H](CC(C)C)NC(=O)C(NC(=O)C(Cc1cccc2ccccc12)Cc1cccc2ccccc12)Sc1ccccc1 (stereo partly specified)	
22 nM		CCCOC(NC(=O)[C@H](Cc1ccccc1)NS(=O)(=O)N1CCOCC1)C(=O)N[C@@H](CC1CCCCC1)[C@@H](O)[C@@H](O)CC(C)C (stereo partly specified)	
	95 nM	CC[C@H](C)CNC(=O)C[C@H](O)[C@H](CC(C)C)NC(=O)C(NC(=O)C(Cc1cccc2ccccc12)Cc1cccc2ccccc12)SC (stereo partly specified)	
	500 nM	CC[C@H](C)CNC(=O)C[C@H](O)[C@H](CC(C)C)NC(=O)C(NC(=O)C(Cc1cccc2ccccc12)Cc1cccc2ccccc12)NC(C)C (stereo in doubt; 36)	
	> 1000 nM	CC[C@H](C)CNC(=O)C[C@H](O)[C@H](CC(C)C)NC(=O)C(NC(=O)C(Cc1cccc2ccccc12)Cc1cccc2ccccc12)NC(C)C (stereo in doubt; 35)	
10 nM		CCSC(NC(=O)[C@H](Cc1ccccc1)NS(=O)(=O)N1CCOCC1)C(=O)N[C@@H](CC1CCCCC1)[C@@H](O)[C@@H](O)CC(C)C (stereo partly specified)	Change in BP [1]: -12 mmHg; Change in BP [2]: -14 mmHg; Change in BP [3]: -16 mmHg
131 nM	2.1 nM	CCCOC(NC(=O)[C@H](Cc1ccccc1)NS(=O)(=O)N1CCOCC1)C(=O)N[C@@H](CC1CCCCC1)C(=O)C(F)(F)C(=O)NCCN1CCOCC1 (stereo partly specified)	Change in BP [1]: -10 mmHg; Selectivity [5]: 65.5; Change in BP [2]: -10 mmHg; Change in BP [3]: -9 mmHg
10 nM	1.5 nM	C=CCSC(NC(=O)[C@H](Cc1ccccc1)NS(=O)(=O)N1CCOCC1)C(=O)N[C@@H](CC1CCCCC1)[C@@H](O)CC(=O)NCCN1CCOCC1 (stereo partly specified)	Change in BP [1]: -7 mmHg; Selectivity [5]: 6.7; Change in BP [2]: -3 mmHg; Change in BP [3]: -6 mmHg

IC50 [4]	IC50 [6]	SMILES	further results
	936 nM	CC[C@H](C)CNC(=O)C[C@H](O)[C@H](CC(C)C)NC(=O)C(NC(C)=O)NC(=O)C(Cc1cccc2ccccc12)Cc1cccc2ccccc12 (stereo partly specified)	
	210 nM	CCNC(NC(=O)C(Cc1cccc2ccccc12)Cc1cccc2ccccc12)C(=O)N[C@@H](CC(C)C)[C@@H](O)CC(=O)NC[C@@H](C)CC (stereo in doubt; 34)	
19.4 nM	0.17 nM	C=CCSC(NC(=O)[C@H](Cc1ccccc1)NS(=O)(=O)N1CCOCC1)C(=O)N[C@@H](CC1CCCCC1)[C@@H](O)[C@@H](O)CC(C)C (stereo partly specified)	Selectivity [5]: 118
	180 nM	CC[C@H](C)CNC(=O)C[C@H](O)[C@H](CC(C)C)NC(=O)C(NC(=O)C(Cc1cccc2ccccc12)Cc1cccc2ccccc12)OC (stereo partly specified)	
	26 nM	CCOC(NC(=O)C(Cc1cccc2ccccc12)Cc1cccc2ccccc12)C(=O)N[C@@H](CC(C)C)[C@@H](O)CC(=O)NC[C@@H](C)CC (stereo in doubt; 21)	
	> 1000 nM	CCNC(NC(=O)C(Cc1cccc2ccccc12)Cc1cccc2ccccc12)C(=O)N[C@@H](CC(C)C)[C@@H](O)CC(=O)NC[C@@H](C)CC (stereo in doubt; 33)	
> 10000 nM		CCOC(NC(=O)[C@H](Cc1ccccc1)NS(=O)(=O)N1CCOCC1)C(=O)N[C@@H](CC1CCCCC1)[C@@H](O)CC(=O)NCCN1CCOCC1 (stereo partly specified)	
28.1 nM	1.4 nM	CCSC(NC(=O)[C@H](Cc1ccccc1)NC(=O)OC(C)(C)C)C(=O)N[C@@H](CC1CCCCC1)[C@@H](O)[C@@H](O)CC(C)C (stereo partly specified)	Selectivity [5]: 20.1
	> 1000 nM	CC[C@H](C)CNC(=O)C[C@H](O)[C@H](CC(C)C)NC(=O)C(N)NC(=O)C(Cc1cccc2ccccc12)Cc1cccc2ccccc12 (stereo in doubt; 31)	
	615 nM	CC[C@H](C)CNC(=O)C[C@H](O)[C@H](CC(C)C)NC(=O)C(NC(=O)C(Cc1cccc2ccccc12)Cc1cccc2ccccc12)[S+](C)[O-] (stereo partly specified)	
	633 nM	CC[C@H](C)CNC(=O)C[C@H](O)[C@H](CC(C)C)NC(=O)C(NC(=O)C(Cc1cccc2ccccc12)Cc1cccc2ccccc12)Oc1ccccc1 (stereo partly specified)	
	> 1000 nM	CCOC(NC(=O)C(Cc1cccc2ccccc12)Cc1cccc2ccccc12)C(=O)N[C@@H](CC(C)C)[C@@H](O)CC(=O)NC[C@@H](C)CC (stereo in doubt; 22)	
699 nM		CCCOC(NC(=O)[C@H](Cc1ccccc1)NS(=O)(=O)N1CCOCC1)C(=O)N[C@@H](CC1CCCCC1)[C@@H](O)C(F)(F)C(=O)NCCN1CCOCC1 (stereo partly specified)	Change in BP [1]: -1 mmHg; Change in BP [2]: 3 mmHg; Change in BP [3]: -3 mmHg
14 nM		CCOC(NC(=O)[C@H](Cc1ccccc1)NS(=O)(=O)N1CCOCC1)C(=O)N[C@@H](CC1CCCCC1)[C@@H](O)[C@@H](O)CC(C)C (stereo partly specified)	
> 10000 nM		CC(C)C[C@H](O)[C@H](O)[C@H](CC1CCCCC1)NC(=O)C(Cc1cnc[nH]1)NC(=O)[C@H](Cc1ccccc1)NS(=O)(=O)N1CCOCC1 (stereo partly specified)	
	> 1000 nM	CC[C@H](C)CNC(=O)C[C@H](O)[C@H](CC(C)C)NC(=O)C(NC(=O)C(Cc1cccc2ccccc12)Cc1cccc2ccccc12)S(C)(=O)=O (stereo partly specified)	
